# In ChEMBL document CHEMBL4351020, “Application of hydrazino and hydrazido linkers to connect benzenesulfonamides with hydrophilic/phobic tails for targeting the middle region of human carbonic anhydrases active site: Selective inhibitors of hCA IX” (Eur J Med Chem, 2019):
# What was measured:
# [1] = molecular target: Carbonic anhydrase 1 (Homo sapiens, UniProt P00915); assay: Inhibition of human recombinant carbonic anhydrase 1 expressed in Escherichia coli by stopped flow CO2 hydration assay
# [2] = molecular target: Carbonic anhydrase 2 (Homo sapiens, UniProt P00918); assay: Inhibition of human recombinant carbonic anhydrase 2 expressed in Escherichia coli by stopped flow CO2 hydration assay
# [3] = molecular target: Carbonic anhydrase 9 (Homo sapiens, UniProt Q16790)
# [4] = system: MCF7; assay: Antiproliferative activity against human MCF7 cells measured after 48 hrs under hypoxia condition by MTT assay; assay type: functional, cell-based; details: MCF7, 48 h
# In short: (§1)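 MCF-7 (ATCC) grown in DMEM with 10% heat-inactivated FBS, 1% L-glutamine (2.5 mM), HEPES (10 mM), 50 µg/mL gentamycin, at 37 C, 5% CO2. Hypoxia induced chemically with CoCl2 (100 µM); normoxic cells without it. Viability by MTT colorimetric assay after 48 h exposure; IC50 is the concentration giving 50% growth inhibition relative to untreated controls.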
# [5] = system: MCF7; assay: Antiproliferative activity against human MCF7 cells measured after 48 hrs under normoxia condition by MTT assay; assay type: functional, cell-based; details: MCF7, 48 h; in short: as §1
# [6] = system: MCF7; assay: Induction of cell cycle arrest in human MCF7 cells assessed as accumulation at Pre-G1 phase at IC50 after 24 hrs by propidium iodide staining based flow cytometric analysis (reference value: 1.89%); assay type: functional
# [7] = system: MCF7; assay: Induction of apoptosis in human MCF7 cells assessed as late apoptotic cells by Annexin V-FITC/propidium iodide staining based flow cytometry (reference value: 0.49%); assay type: functional
# [8] = system: MCF7; assay: Induction of apoptosis in human MCF7 cells assessed as necrotic cells by Annexin V-FITC/propidium iodide staining based flow cytometry (reference value: 0.35%); assay type: functional
# [9] = system: MCF7; assay: Induction of cell cycle arrest in human MCF7 cells assessed as accumulation at S phase at IC50 after 24 hrs by propidium iodide staining based flow cytometric analysis (reference value: 41.36%); assay type: functional
# [10] = system: MCF7; assay: Induction of cell cycle arrest in human MCF7 cells assessed as accumulation at G2/M phase at IC50 after 24 hrs by propidium iodide staining based flow cytometric analysis (reference value: 2.37%); assay type: functional
# [11] = system: MCF7; assay: Induction of apoptosis in human MCF7 cells assessed as early apoptotic cells by Annexin V-FITC/propidium iodide staining based flow cytometry (reference value: 1.05%); assay type: functional
# [12] = system: MCF7; assay: Induction of apoptosis in human MCF7 cells assessed as total apoptotic cells by Annexin V-FITC/propidium iodide staining based flow cytometry (reference value: 1.54%); assay type: functional
# [13] = system: MCF7; assay: Induction of cell cycle arrest in human MCF7 cells assessed as accumulation at G0/G1 phase at IC50 after 24 hrs by propidium iodide staining based flow cytometric analysis (reference value: 56.27%); assay type: functional
# Carbonic anhydrase 1, sequence (P00915 whole entry): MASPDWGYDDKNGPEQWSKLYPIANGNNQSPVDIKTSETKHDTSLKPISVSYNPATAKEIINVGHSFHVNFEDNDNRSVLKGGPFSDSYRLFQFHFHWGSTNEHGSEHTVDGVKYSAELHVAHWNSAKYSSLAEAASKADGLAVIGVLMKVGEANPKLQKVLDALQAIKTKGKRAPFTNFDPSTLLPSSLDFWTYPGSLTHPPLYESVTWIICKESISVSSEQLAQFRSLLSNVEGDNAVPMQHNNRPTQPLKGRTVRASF
Compound,Ki [1] [nM],Ki [2] [nM],Ki [3] [nM],other results
NS(=O)(=O)c1ccc(N/N=C/c2ccc(-n3nnc4ccccc43)cc2)cc1,240,94.6,46.3,–
NS(=O)(=O)c1ccc(C(=O)N/N=C/c2ccc(N3CCOCC3)cc2)cc1,175,15.6,8.6,–
NS(=O)(=O)c1ccc(C(=O)N/N=C/c2ccc(-n3nnc4ccccc43)cc2)cc1,357,62.3,23.7,–
C/C(=N\Nc1ccc(S(N)(=O)=O)cc1)c1ccc(N2CCCCC2)cc1,111,69.2,7.2,–
NS(=O)(=O)c1ccc(N/N=C/c2ccc(N3CCCCC3)cc2)cc1,101,24,20.9,–
NS(=O)(=O)c1ccc(C(=O)N/N=C/c2ccc(N3CCCCC3)cc2)cc1,153,9.3,3.3,–
NS(=O)(=O)c1ccc(C(=O)N/N=C/c2ccc(N3CCCC3)cc2)cc1,347,12.5,3.1,–
NS(=O)(=O)c1ccc(N/N=C/c2ccc(N3CCCC3)cc2)cc1,96.2,29.9,19.4,–
C/C(=N\Nc1ccc(S(N)(=O)=O)cc1)c1ccc(N2CCCC2)cc1,95.4,57.7,18.3,–
C/C(=N\Nc1ccc(S(N)(=O)=O)cc1)c1ccc(N2CCOCC2)cc1,149,65.6,8.9,–
C/C(=N\NC(=O)c1ccc(S(N)(=O)=O)cc1)c1ccc(N2C(=O)c3c(Cl)c(Cl)c(Cl)c(Cl)c3C2=O)cc1,–,–,17.3,–
NS(=O)(=O)c1ccc(N/N=C/c2ccc(N3CCOCC3)cc2)cc1,87.4,34.5,16.5,–
C/C(=N\Nc1ccc(S(N)(=O)=O)cc1)c1ccc(N2CCN(C)CC2)cc1,266,89.5,2,IC50 [4]: 17300 nM; IC50 [5]: 7720 nM
NS(=O)(=O)c1ccc(N/N=C/c2ccc(-n3ccnc3)cc2)cc1,76.8,17.9,14.6,–
NS(=O)(=O)c1ccc(C(=O)N/N=C/c2ccc(-n3ccnc3)cc2)cc1,130,8.2,10.1,Activity [6]: 19.36%; IC50 [4]: 8530 nM; Activity [7]: 11.93%; Activity [8]: 3.14%; IC50 [5]: 3320 nM; Activity [9]: 29.66%; Activity [10]: 33.85%; Activity [11]: 4.29%; Activity [12]: 16.22%; Activity [13]: 36.49%
